# Measurements as given in publication PMC6430714 (Journal of the American Chemical Society, 2018).
# What was measured:
# [1] = system: S. aureus biofilms (MSSA and two MRSA strains); experiment: MBEC, summarised over the S. aureus strains; format: cell-based, Staphylococcus aureus; settings: TSB; range as stated in text (Table 1, Table SI-1)
# MSSA (29213) = experiment: Minimum inhibitory concentration, broth microdilution; format: cell-based; settings: Staphylococcus aureus
# MRSA (USA400 MW2) = experiment: as above; format: cell-based; settings: Staphylococcus aureus
# MRSA (USA300 LAC) = experiment: as above; format: cell-based; settings: Staphylococcus aureus
# MRSA USA400 MW2 biofilms = experiment: Confocal microscopy of biofilms, SYTO 9/PI live/dead staining; format: cell-based, Staphylococcus aureus; settings: 80 μM, 5 h treatment in TSB, 48 h biofilms, SYTO 9/PI fluorescence
# In short: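 USA400 MW2 grown in TSB with shaking at 37 °C to stationary phase, then adjusted in TSB to 1 × 10^7 CFU/mL. Eight-well chambered coverglass coated with 50 μg/mL fibronectin for 30 min at room temperature and PBS-washed twice. Biofilms grown statically, humidified, 37 °C, 48 h, then PBS-washed twice. Stained with SYTO 9 (all cells) and PI (dead cells) in TSB; 10× compound solution added.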
# MRSA USA300 LAC biofilms = experiment: Murine skin wound excisional biofilm model; format: in vivo, C57BL/6 mice; settings: topical 0.05%, 5 h; not statistically significant
# S. aureus strain 29213 = experiment: Resistance evolution experiment; format: cell-based, Staphylococcus aureus; settings: 14 day period, strain 29213, daily passage from 1/2 MIC well
# In short: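 An MIC assay on strain 29213 was repeated daily for 14 days, each incubated 24 h at 37 °C. Colonies from TSA were suspended in PBS to OD600 0.1 and diluted 1:100 in Mueller–Hinton broth. Inoculum was added to 2-fold serial dilutions of test compound in MHB. MIC was the lowest concentration with no growth by OD600.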
SMILES,MBEC range over the S. aureus strains [1] [µM],MIC (MSSA (29213)) [µM],MIC (MRSA (USA400 MW2)) [µM],MIC (MRSA (USA300 LAC)) [µM],viable biofilm bacteria (MRSA USA400 MW2 biofilms) [%],fold reduction in median CFU/wound compared to untreated mice (MRSA USA300 LAC biofilms) [fold],fold increase in MIC over serial passage (S. aureus strain 29213) [fold]
CN[C@H](CC(C)C)C(=O)N[C@H]1C(=O)N[C@@H](CC(N)=O)C(=O)N[C@H]2C(=O)N[C@H]3C(=O)N[C@H](C(=O)N[C@H](C(=O)O)c4cc(O)cc(O)c4-c4cc3ccc4O)[C@H](O[C@H]3C[C@](C)(N)[C@@H](O)[C@H](C)O3)c3ccc(c(Cl)c3)Oc3cc2cc(c3O[C@@H]2O[C@H](CO)[C@@H](O)[C@H](O)[C@H]2O[C@H]2C[C@](C)(NCc3ccc(-c4ccc(Cl)cc4)cc3)[C@@H](O)[C@H](C)O2)Oc2ccc(cc2Cl)[C@H]1O [Oritavancin],12 to 32,,,,,,
"CN[C@H](CC(C)C)C(=O)N[C@H]1C(=O)N[C@@H](CC(N)=O)C(=O)N[C@H]2C(=O)N[C@H]3C(=O)N[C@H](C(=O)N[C@H](C(=O)O)c4cc(O)cc(O)c4-c4cc3ccc4O)[C@H](O)c3ccc(c(Cl)c3)Oc3cc2cc(c3O[C@@H]2O[C@H](CO)[C@@H](O)[C@H](O)[C@H]2O[C@H]2C[C@](C)(N)[C@H](O)[C@H](C)O2)Oc2ccc(cc2Cl)[C@H]1O [V, vancomycin]",,0.5,0.5,0.5,65,6,4
CN[C@H]1C(=O)N[C@@H]2Cc3ccc(cc3)Oc3cc4cc(c3O[C@@H]3O[C@H](C(=O)O)[C@@H](O)[C@H](O)[C@H]3NC(=O)CCCCCCCCC(C)C)Oc3ccc(cc3Cl)[C@@H](O)[C@@H]3NC(=O)[C@H](NC(=O)[C@@H]4NC(=O)[C@@H](NC2=O)c2cc(cc(O)c2Cl)Oc2cc1ccc2O)c1ccc(O)c(c1)-c1c(O[C@H]2O[C@H](CO)[C@@H](O)[C@H](O)[C@@H]2O)cc(O)cc1[C@@H](C(=O)NCCCN(C)C)NC3=O [dalbavancin],8 to 20,,,,,,
